Compounds with a hit are over-represented: about 1.4% of the library has one in this group of screens.
T cell HTS = T cell immune modulation candidate | 2C CD8+ T cell-vesicle binding, flow cytometry; hits give low values | response (vesicle binding), % at 7 µM | hit rate 0.068% among 330,000 | AID 2052;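 active = response, share of CD8 T cells binding vesicles, and their 90th percentile fluorescence all below set limits, cut at about 80% in these data, passing the limit was not always enough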;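 also: values below 100% mean blocked vesicle binding to the CD8+ T cells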
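incubation = binding step 1.5 h, 37 °C, antibody labelling 20 min, ice | test system = 2C mouse CD8+ T cells | read-out basis = percent CD8+ FL2 mean versus row control | controls = Peptide-free naked vesicles (low) and QL9 vesicles with 0.7% DMSO vehicle (high) | detection = flow cytometry of vesicle-bound cells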
Myeloid diff 2 = compounds promoting myeloid differentiation. ER-HoxA9 myeloid progenitors, lysozyme-GFP differentiation, flow cytometry. hit rate 1% among 360,000. calls only at 10 µM;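 active = normalized GFP-positive differentiation at or above the plate's own cutoff, the solvent-only control mean plus 3 SD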;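 also: cells exposed to compound for four days before flow analysis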
Vif inh = blocks HIV Vif function; hit rate 0.35% among 340,000; HEK293T cells, Vif self-association by quenched fluorescence, imaging, 24 h; inhibition, % at 7.49 µM; in the data active = inhibition above about 50%, passing the limit was not always enough
Casp6 inh = inhibitors of human caspase-6; hit rate 0.53% among 350,000; P55212; purified caspase-6, Z-VEID-R110 cleavage fluorescence; inhibition, % at 12.5 µM;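 active = mean inhibition across replicates at least about 35%, with every replicate also reaching that limit, limit read from the data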;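 also: 0% = median of neutral control wells and 100% = no fluorescence left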
Target sequence (P55212 24-179 limits assumed): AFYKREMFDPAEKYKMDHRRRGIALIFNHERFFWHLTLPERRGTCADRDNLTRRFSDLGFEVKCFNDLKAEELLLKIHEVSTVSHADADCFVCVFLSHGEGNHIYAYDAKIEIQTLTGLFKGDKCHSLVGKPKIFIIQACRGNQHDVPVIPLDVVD
Target sequence (P55212 194-293 limits assumed): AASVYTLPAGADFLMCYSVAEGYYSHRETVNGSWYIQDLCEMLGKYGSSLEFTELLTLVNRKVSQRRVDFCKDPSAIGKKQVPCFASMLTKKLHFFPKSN
* marks the source's active call; other numbers are inactive results; i = inactive; ? = inconclusive; nt = no result shown; + = active, no number.

SMILES | T cell HTS | Myeloid diff 2 | Vif inh | Casp6 inh
CCN1CCN(c2cc(C)c3cc(NC(=S)N4CCCC(C)C4)ccc3n2)CC1 (centres undefined) | 185 | + | nt | -40
Cc1noc(/C=C/c2ccco2)c1S(=O)(=O)N1CCC(C(=O)N(C)Cc2ccccc2)CC1 | i | i | 2 | -1
Cc1c(C(=O)OC(C)C)[nH]c2c1C(=O)CCC2 | 213 | i | -2 | nt
COc1ccc(N2CCN(CCCNC(=O)C(=O)c3c(C)n(C)c4ccccc34)CC2)cc1 | 401 | i | 54* | -16
Oc1ccc(Cl)cc1CNc1cccc2cccnc12 | 221 | i | -7 | 84*
O=C(c1ccc2c(c1)OCO2)N1CC[C@@H]2[C@H]1c1cc(-c3ccc(F)cc3)ccc1N[C@@H]2CO | nt | nt | nt | 2
CCOC(=O)c1cc(-c2ccc(N3CCOCC3)cc2)nn1-c1ccccc1C(=O)O | 813 | i | 4 | 40*
Cc1ccc(S(=O)(=O)NCC[C@H]2CC[C@@H](NC(=O)Nc3cccc(F)c3)[C@H](CO)O2)cc1 | nt | nt | nt | 0
COc1cc2nc(N(CCCN(C)C)C(=O)c3ccc(S(=O)(=O)N4CCc5ccccc54)cc3)sc2cc1OC | 87 | i | 50* | -79
CCN(c1ccc(N=Cc2c(O)n(Cc3ccc(OC)cc3)c(=O)c3ccccc23)cc1)C(C)C | nt | + | 5 | -7
CN1C(=O)c2cc(NC(=O)Cc3ccccc3)ccc2OC[C@@H]2O[C@@H](CC(=O)NCC3CC3)CC[C@H]21 | nt | nt | nt | 0
COc1ccccc1-c1cnc2c(c1)C(=O)N([C@@H](C)CO)C[C@H](C)[C@@H](CN(C)Cc1cccnc1)O2 | nt | nt | nt | -1
CO[C@H]1CN(C)C(=O)c2cc(NC(=O)NC(C)C)ccc2OC[C@@H](C)N(C(=O)CC2CC2)C[C@@H]1C | nt | nt | nt | 2
O=C(C[C@H]1C=C[C@H](NC(=O)Nc2ccccc2)[C@@H](CO)O1)NCc1cccc(F)c1 | nt | nt | nt | 0
O=C(NC[C@H]1CC[C@@H]2[C@@H](CN2S(=O)(=O)c2ccccc2[N+](=O)[O-])O1)Nc1ccccc1 | nt | nt | nt | 2
CCN(CC)c1ccc(/C=N/NC(=O)c2ccc3nc[nH]c3c2)c(O)c1 | 251 | + | -6 | nt
Cc1ccc([N+](=O)[O-])cc1NC(=O)CN1CCCCC1 | 796 | i | -2 | nt
COc1ccc(-c2ccccc2[C@H]2[C@@H](C#N)N(C(=O)C3CCCCC3)[C@H]2CO)cc1 | nt | nt | nt | -5
CCCNC(=O)[C@@H]1[C@@H](CO)[C@@H]2Cn3c(ccc(C4=CCCC4)c3=O)[C@H]1N2C(=O)CC | nt | nt | nt | -2
[O-][n+]1cccc2c(Br)cc(Br)c(O)c21 | 602 | i | -4 | 26
CCC(=O)Nc1ccc2c(c1)OC[C@@H](C)N(S(=O)(=O)c1cn(C)cn1)C[C@@H](C)[C@H](OC)CN(C)C2=O | nt | nt | nt | 3
COc1cc(C=C2CCCC(=Cc3ccc(OCC4CO4)c(OC)c3)C2=O)ccc1OCC1CO1 (centres undefined) | nt | ? | 62* | 0
Cc1nnc(N2C(=O)c3oc4ccccc4c(=O)c3C2c2ccco2)s1 (centres undefined) | 243 | i | 2 | 38*
COc1ccc2c3c([nH]c2c1)[C@@H](CO)N(C(=O)NC(C)C)CC31CCN(C(=O)c2cccnc2)CC1 | nt | nt | nt | 0
O=S1(=O)CC2SC(=S)N(c3ccccc3)C2C1 (centres undefined) | 232 | i | -5 | 1
SMILES | T cell HTS | Myeloid diff 2 | Vif inh | Casp6 inh
O=C(CCCOc1ccc(Br)cc1)NNC(=O)c1ccncc1 | 495 | i | 67* | -6
CC(/C=C/c1ccc(O)cc1)=N/O | 291 | + | -2 | nt
Clc1ccc(-c2nnc(Sc3nc4ccccc4o3)c3ccccc23)cc1 | 265 | i | 1 | 0
CC(CN1CCCCC1)C(=O)NNC(=O)C12CC3CC(CC(C3)C1)C2 (centres undefined) | 282 | i | 6 | 43*
COc1ccc(Cl)cc1S(=O)(=O)n1cnc2ccccc21 | 729 | i | 4 | nt
CO[C@H]1CN(C)C(=O)c2ccc(NC(=O)CC(F)(F)F)cc2OC[C@H](C)N(C(=O)C2CCOCC2)C[C@@H]1C | nt | nt | nt | 0
CCc1cccc(CC)c1NC(=O)CO/N=C(\N)CC(=O)NC1CCCCC1 | 358 | i | 11 | 2
Cc1cccc(N2CCN(C(=O)CCS(=O)(=O)c3ccc(Br)cc3)CC2C)c1 (centres undefined) | 192 | i | -3 | 67*
O=C(C[C@@H]1CC[C@@H]2[C@H](COC[C@@H](O)CN2Cc2ccc(F)cc2)O1)N1CCc2ccccc2C1 | nt | nt | nt | 2
COC(CNC(=O)C1CCN(C(=O)c2cc3oc(C)cc3n2Cc2c(F)cccc2Cl)CC1)OC | 165 | i | 55* | 3
CCOC(=O)C(C)On1c(-c2ccccc2)nc2ccc([N+](=O)[O-])cc21 (centres undefined) | 166 | i | 7 | nt
O=C(NCC[C@@H]1CC[C@H](NC(=O)c2ccc3c(c2)OCO3)[C@H](CO)O1)Nc1cc(F)ccc1F | nt | nt | nt | -4

Compound activity: PubChem BioAssay, several laboratories
